Source: ChEMBL document CHEMBL1154066, “Synthesis, physicochemical properties and antimicrobial activity of some new benzimidazole derivatives” (2009)
Values after ≈ are worked out from the molar mass of the structure shown.

Legend:
Candida albicans [1] = assay: Antifungal activity against Candida albicans MTCC 1637 at 300 ug/disk after 7 days by disk diffusion method; type: functional; conditions: MTCC 1637, 168 h, read-out: IZ
In short: (§1)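 Disc diffusion on Mueller–Hinton agar seeded with a standardized suspension, following NCCLS. Sterile 6 mm paper discs held 300 µg of test compound, amphotericin B at 10 µg as reference, or DMSO alone as negative control. Plates were incubated at 28 ± 2 °C for 7 days. Inhibition zone diameters (mm) were measured in triplicate and scored as 10–15, 16–21 or 22–28 mm.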

Aspergillus niger [2] = assay: Antifungal activity against Aspergillus niger at 300 ug/disk after 7 days by disk diffusion method; type: functional; conditions: 168 h, read-out: IZ; in short: as §1
Streptococcus mutans = assay: Antibacterial activity against Streptococcus mutans MTCC 890 after 20 hrs by two fold dilution method; type: functional; conditions: MTCC 890, 20 h
In short: (§2)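 Twofold agar dilution in Mueller–Hinton agar. Compounds were dissolved in DMSO and diluted into the medium at final 128–1 µg/mL. The inoculum was 10^4 CFU/plate, and a medium-plus-DMSO plate served as negative control. Plates were incubated at 35 °C for 20 h. MIC was taken as the lowest concentration giving complete growth inhibition. Experiments were run three times.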

Escherichia coli = assay: Antibacterial activity against Escherichia coli ATCC 25922 after 20 hrs by two fold dilution method; type: functional; conditions: ATCC 25922, 20 h; in short: as §2
Bacillus subtilis = assay: Antibacterial activity against Bacillus subtilis MTCC 121 after 20 hrs by two fold dilution method; type: functional; conditions: MTCC 121, 20 h; in short: as §2
Salmonella typhi = assay: Antibacterial activity against Salmonella typhi MTCC 733 after 20 hrs by two fold dilution method; type: functional, Salmonella enterica subsp. enterica serovar Typhi; conditions: Salmonella enterica, MTCC 733, 20 h
In short: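 Twofold agar dilution in Mueller–Hinton agar. Compounds dissolved in DMSO and diluted into medium to final 128–1 µg/mL; medium with DMSO at the same dilution as negative control. Inoculum 10^4 CFU/plate; incubated 35 °C for 20 h. MIC taken as lowest concentration giving complete growth inhibition, in µg/mL. Ampicillin and ciprofloxacin as references; three independent experiments.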

Aspergillus flavus [3] = assay: Antifungal activity against Aspergillus flavus at 300 ug/disk after 7 days by disk diffusion method; type: functional; conditions: 168 h, read-out: IZ; in short: as §1
Staphylococcus aureus = assay: Antibacterial activity against Staphylococcus aureus ATCC 29213 after 20 hrs by two fold dilution method; type: functional; conditions: ATCC 29213, 20 h; in short: as §2
Pseudomonas aeruginosa = assay: Antibacterial activity against Pseudomonas aeruginosa MTCC 741 after 20 hrs by two fold dilution method; type: functional; conditions: MTCC 741, 20 h; in short: as §2
Candida albicans [4] = assay: Antifungal activity against Candida albicans MTCC 1637 at 10 ug/disk after 7 days by disk diffusion method; type: functional; conditions: MTCC 1637, 168 h, read-out: IZ
Aspergillus niger [5] = assay: Antifungal activity against Aspergillus niger at 10 ug/disk after 7 days by disk diffusion method; type: functional; conditions: 168 h, read-out: IZ
Aspergillus flavus [6] = assay: Antifungal activity against Aspergillus flavus at 10 ug/disk after 7 days by disk diffusion method; type: functional; conditions: 168 h, read-out: IZ

| Structure (SMILES) | zone of inhibition at 300 µg/disc (Candida albicans [1]) [mm] | zone of inhibition at 300 µg/disc (Aspergillus niger [2]) [mm] | MIC (Streptococcus mutans) [µg/mL] | MIC (Escherichia coli) [µg/mL] | MIC (Bacillus subtilis) [µg/mL] | MIC (Salmonella typhi) [µg/mL] | zone of inhibition at 300 µg/disc (Aspergillus flavus [3]) [mm] | MIC (Staphylococcus aureus) [µg/mL] | MIC (Pseudomonas aeruginosa) [µg/mL] | zone of inhibition at 10 µg/disc (Candida albicans [4]) [mm] | zone of inhibition at 10 µg/disc (Aspergillus niger [5]) [mm] | zone of inhibition at 10 µg/disc (Aspergillus flavus [6]) [mm] |
| --- | --- | --- | --- | --- | --- | --- | --- | --- | --- | --- | --- | --- |
| Cc1nc2ccccc2n1Cc1nnc(CCl)o1 | 10 | 16 | 32 (≈ 122 µM) | 16 (≈ 60.9 µM) | 16 (≈ 60.9 µM) | > 128 | 10 | 16 (≈ 60.9 µM) |  |  |  |  |
| Cc1nc2ccccc2n1Cc1nnc(-c2ccccc2)o1 |  |  | 8 (≈ 27.6 µM) | 32 (≈ 110 µM) | 8 (≈ 27.6 µM) | 64 (≈ 220 µM) |  | 8 (≈ 27.6 µM) |  |  |  |  |
| Clc1ccc(-c2nnc(Cn3cnc4ccccc43)o2)cc1 |  |  | 16 (≈ 51.5 µM) | 32 (≈ 103 µM) | 32 (≈ 103 µM) |  |  | 32 (≈ 103 µM) |  |  |  |  |
| Cc1nc2ccccc2n1Cc1nnc(CCCl)o1 | 16 | 10 | 8 (≈ 28.9 µM) | 32 (≈ 116 µM) | 8 (≈ 28.9 µM) | 16 (≈ 57.8 µM) | 10 | 4 (≈ 14.5 µM) |  |  |  |  |
| Oc1ccc(-c2nnc(Cn3cnc4ccccc43)o2)cc1 |  |  | 32 (≈ 109 µM) | 32 (≈ 109 µM) | 16 (≈ 54.7 µM) |  |  |  | 64 (≈ 219 µM) |  |  |  |
| COc1ccccc1-c1nnc(Cn2cnc3ccccc32)o1 | 16 | < 10 |  | 32 (≈ 104 µM) | 16 (≈ 52.2 µM) |  | < 10 | 16 (≈ 52.2 µM) | > 128 |  |  |  |
| c1ccc(-c2nnc(Cn3cnc4ccccc43)o2)cc1 |  |  | 32 (≈ 116 µM) | 64 (≈ 232 µM) | 16 (≈ 57.9 µM) | > 128 |  | 16 (≈ 57.9 µM) |  |  |  |  |
| Cc1nc2ccccc2n1Cc1nnc(-c2ccc(Cl)cc2)o1 | 22 | 10 | 4 (≈ 12.3 µM) | > 128 | 4 (≈ 12.3 µM) |  | 22 | 2 (≈ 6.16 µM) |  |  |  |  |
| CCc1nnc(Cn2c(C)nc3ccccc32)o1 | 16 | 10 | 4 (≈ 16.5 µM) | 32 (≈ 132 µM) | 8 (≈ 33 µM) | 32 (≈ 132 µM) | 16 | 4 (≈ 16.5 µM) | > 128 |  |  |  |
| Clc1ccccc1-c1nnc(Cn2cnc3ccccc32)o1 |  |  | 16 (≈ 51.5 µM) | > 128 | 16 (≈ 51.5 µM) | 32 (≈ 103 µM) |  | 32 (≈ 103 µM) |  |  |  |  |
| Cc1nc2ccccc2n1Cc1nnc(-c2ccc(O)cc2)o1 | 22 | 16 | 4 (≈ 13.1 µM) | > 128 | 8 (≈ 26.1 µM) |  | 16 | 8 (≈ 26.1 µM) |  |  |  |  |
| COc1ccc(-c2nnc(Cn3c(C)nc4ccccc43)o2)cc1 | 22 | 16 | 4 (≈ 12.5 µM) | 16 (≈ 49.9 µM) | 8 (≈ 25 µM) | 16 (≈ 49.9 µM) | 16 | 2 (≈ 6.24 µM) | 64 (≈ 200 µM) |  |  |  |
| Cc1nnc(Cn2cnc3ccccc32)o1 | 16 | 16 | 16 (≈ 74.7 µM) | 16 (≈ 74.7 µM) | 16 (≈ 74.7 µM) | 32 (≈ 149 µM) | 16 | 16 (≈ 74.7 µM) | > 128 |  |  |  |
| CCc1nnc(Cn2cnc3ccccc32)o1 | 10 | < 10 | 16 (≈ 70.1 µM) | 16 (≈ 70.1 µM) | 32 (≈ 140 µM) | 64 (≈ 280 µM) | 10 | 32 (≈ 140 µM) | > 128 |  |  |  |
| Cc1nc2ccccc2n1Cc1nnc(-c2ccccc2Cl)o1 | 16 | 16 | 16 (≈ 49.3 µM) | > 128 |  | 32 (≈ 98.5 µM) | 16 |  |  |  |  |  |
| Cc1nnc(Cn2c(C)nc3ccccc32)o1 | 22 | 16 | 8 (≈ 35 µM) | 64 (≈ 280 µM) | 4 (≈ 17.5 µM) | 16 (≈ 70.1 µM) | 16 | 4 (≈ 17.5 µM) | 64 (≈ 280 µM) |  |  |  |
| Oc1ccccc1-c1nnc(Cn2cnc3ccccc32)o1 |  |  |  | 64 (≈ 219 µM) |  | 16 (≈ 54.7 µM) |  | 32 (≈ 109 µM) | 64 (≈ 219 µM) |  |  |  |
| COc1ccccc1-c1nnc(Cn2c(C)nc3ccccc32)o1 | 16 | 16 | 8 (≈ 25 µM) | 64 (≈ 200 µM) | 4 (≈ 12.5 µM) | 16 (≈ 49.9 µM) | 16 | 8 (≈ 25 µM) | 64 (≈ 200 µM) |  |  |  |
| ClCc1nnc(Cn2cnc3ccccc32)o1 | 16 | 10 | 16 (≈ 64.3 µM) |  | 32 (≈ 129 µM) | 64 (≈ 257 µM) | 10 | 16 (≈ 64.3 µM) | 32 (≈ 129 µM) |  |  |  |
| ClCCc1nnc(Cn2cnc3ccccc32)o1 | 16 | 16 |  |  | 16 (≈ 60.9 µM) | 64 (≈ 244 µM) | 10 | 16 (≈ 60.9 µM) | 32 (≈ 122 µM) |  |  |  |
| Cc1nc2ccccc2n1Cc1nnc(-c2ccccc2O)o1 |  |  | 8 (≈ 26.1 µM) | 32 (≈ 104 µM) | 16 (≈ 52.2 µM) | 32 (≈ 104 µM) |  |  |  |  |  |  |
| COc1ccc(-c2nnc(Cn3cnc4ccccc43)o2)cc1 | 16 | < 10 | 16 (≈ 52.2 µM) | 64 (≈ 209 µM) | 32 (≈ 104 µM) | 32 (≈ 104 µM) | < 10 | 16 (≈ 52.2 µM) | 32 (≈ 104 µM) |  |  |  |
| C[C@@H]1[C@H](O)[C@@H](C)/C=C/C=C/C=C/C=C/C=C/C=C/C=C/[C@H](O[C@@H]2O[C@H](C)[C@@H](O)[C@H](N)[C@@H]2O)C[C@@H]2O[C@](O)(C[C@@H](O)C[C@@H](O)[C@H](O)CC[C@@H](O)C[C@@H](O)CC(=O)O[C@H]1C)C[C@H](O)[C@H]2C(=O)O [AMPHOTERICIN B] |  |  |  |  |  |  |  |  |  | 22 | 22 | 22 |
| CC1(C)S[C@@H]2[C@H](NC(=O)[C@H](N)c3ccccc3)C(=O)N2[C@H]1C(=O)O [AMPICILLIN] |  |  | 2 (≈ 5.72 µM) | 4 (≈ 11.4 µM) | 2 (≈ 5.72 µM) | > 128 |  | 2 (≈ 5.72 µM) | > 128 |  |  |  |
| O=C(O)c1cn(C2CC2)c2cc(N3CCNCC3)c(F)cc2c1=O [CIPROFLOXACIN] |  |  |  | ≤ 1 | ≤ 1 |  |  | ≤ 1 |  |  |  |  |
